Source: publication PMC7814465 (Cell reports, 2020)

What was measured:
[1] = test system: Imp7; experiment: Pull-down from HeLa cytosol, Imp7; assay type: binding; conditions: biotinylated peptide, western blot
In short: (§1)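 Biotin-DPR bait (5 μg per 10 μl beads) immobilised overnight with 2 mg/ml ovalbumin. Prey bound in B-buffer with 2 mg/ml BSA, washed without BSA, eluted in 2× SDS loading buffer. Two independent replicates.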

[2] = test system: Impβ; experiment: Pull-down from HeLa cytosol, Impβ; assay type: binding; conditions: biotinylated peptide, western blot
In short: as §1

[3] = test system: Impα3; experiment: Pull-down from HeLa cytosol, Impα3; assay type: binding; conditions: biotinylated peptide, western blot
In short: as §1

[4] = test system: Impβ (His-S-Impβ, in the absence of Impα); experiment: Sedimentation assay, Impβ alone; assay type: biochemical
In short: (§2)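 Protein was 1 µM purified NTR alone, or 500 nM Impα with 500 nM Impβ. Samples were centrifuged 15 min at 21,000 g, 4°C. Equal volumes of supernatant and pellet were analysed by SDS-PAGE with Sypro-Ruby stain or western blot.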

[5] = test system: CRM1; experiment: Sedimentation assay, CRM1; assay type: biochemical
In short: as §2

[6] = test system: TNPO1 (His-TNPO1); experiment: SDD-AGE oligomer formation, TNPO1; assay type: biochemical; conditions: 10-fold molar excess: 2 μM importin, 20 μM TMR-DPR, pH 7.5, 200 mM NaCl, 1 h RT
[7] = test system: Impα3 (His-Impα3); experiment: SDD-AGE oligomer formation, Impα3; assay type: biochemical, rat; conditions: 10-fold molar excess: 2 μM importin, 20 μM TMR-DPR, pH 7.5, 200 mM NaCl, 1 h RT
[8] = test system: TDP-43 (TDP-43-Tev-MBP/MBP-Tev-TDP-43-GFP); experiment: TDP-43 condensate formation with DPRs, microscopy; assay type: biochemical; conditions: TMR-labeled DPR, equimolar (1x) or two-fold (2x), 2 μM TDP-43/TDP-43-GFP, Tev cleavage, 200 mM NaCl, pH 7.5
In short: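 Size-exclusion-purified TDP-43-MBP-His (2 μM) was mixed with substoichiometric MBP-TDP-43-GFP-His (1:4–1:5). Condensates were imaged by laser scanning confocal microscopy.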

[9] = test system: GAPDH in HeLa cytosol; experiment: Sedimentation assay from HeLa cytosol, GAPDH; assay type: biochemical; conditions: highest GR/PR concentrations
[10] = test system: Impb; conditions: FRET sensors and bead Halo assays; ref Hayes et al., 2019; cited from earlier work
[11] = test system: shuttling reporter (NLS and nuclear export signal); conditions: HeLa cells incubated with peptides; ref Shi et al., 2017; cited from earlier work
[12] = test system: GR- or PR-induced TDP-43 condensates; experiment: Suppression of GR- or PR-induced TDP-43 condensates by NTRs; assay type: biochemical; conditions: equimolar NTR; TMR-GR25 or TMR-PR25; Tev cleavage
In short: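 SEC-purified TDP-43-MBP-His (2 μM) was mixed with MBP-TDP-43-GFP-His at 1:4–1:5, together with equimolar TMR-labelled DPR, with or without NTRs. Mixing preceded cleavage with 100 μg/ml His-Tev in 50 mM Tris pH 7.5, 200 mM NaCl, 2 mM DTT. Condensates were imaged by laser scanning confocal microscopy.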

[13] = test system: TDP-43 condensates; experiment: Suppression of phase separation of TDP-43 alone by NTRs; assay type: biochemical; conditions: equimolar NTR, 5 μM TDP-43, Tev cleavage
In short: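 TDP-43-MBP-His (Ni-NTA then amylose purified) and TNPO1 were buffer-exchanged into 20 mM HEPES-NaOH pH 7.4, 150 mM NaCl, 1 mM DTT. TDP-43 at 5 μM, with or without 5 μM TNPO1, was started with 1 μg/ml Tev protease. Absorbance at 395 nm was read over 16 h and normalised to TDP-43 + Tev alone.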

[14] = test system: TDP-43; experiment: Sedimentation of TDP-43 with GST-GR25 and NTRs; assay type: biochemical; conditions: GST-GR25, NTR added prior to Tev cleavage; three independent experiments
In short: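 1 µM TDP-43-MBP-His was Tev-cleaved (20 µg/ml His-Tev, 60 min, 30°C) with or without equimolar GST-tagged DPR and/or NTRs, then spun 15 min at 21,000 g, 4°C. Equal supernatant and pellet volumes were analysed by SDS-PAGE with Sypro-Ruby or western blot. Percentage of soluble cleaved TDP-43 is the mean ± SEM of three experiments, compared by one-way ANOVA with Dunnett's test.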

[15] = test system: GST-GR25 / TDP-43; experiment: Sedimentation of GST-GR25 with TDP-43 and NTRs; assay type: biochemical; conditions: equimolar NTR; three independent experiments
In short: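 1 µM TDP-43-MBP-His was Tev-cleaved (20 µg/ml His-Tev, 60 min, 30°C) with or without equimolar GST-tagged DPR and/or NTRs. Samples were centrifuged 15 min at 21,000 g, 4°C. Equal volumes of supernatant and pellet were analysed by anti-GST western blot.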

[16] = test system: TDP-43; experiment: TDP-43 turbidity assay; assay type: biochemical; conditions: n = 3
In short: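 TDP-43-MBP-His (Ni-NTA then amylose purified) and TNPO1 were buffer-exchanged into 20 mM HEPES-NaOH pH 7.4, 150 mM NaCl, 1 mM DTT. TDP-43 at 5 µM final was combined with 2 µM DPR peptide (PBS control), 5 µM TNPO1, or both. Phase separation was started with 1 µg/ml Tev protease, and absorbance at 395 nm was followed over 16 h. Values were normalized to TDP-43 plus Tev alone.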

[17] = test system: TDP-43 in HeLa cytosol; experiment: Suppression by NTRs of GR-induced precipitation of cytosolic TDP-43; assay type: biochemical; conditions: equimolar NTR, three independent experiments
In short: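 Cytosol came from digitonin-permeabilised HeLa cells, cleared at 21,000 g. TMR-DPRs were added and the mix held 15 min at 4°C, then spun at 21,000 g for 15 min. Equal volumes of pellet and supernatant were analysed by western blot.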

[18] = 10-fold molar excess of TMR-labeled DPR, n = 3
[19] = extremely high concentrations (up to 40x)

Molecule | binding in pull-down [1] | binding in pull-down [2] | binding in pull-down [3] | solubility of Impβ [4, 18] | precipitation of Impβ, titration [4, 19] | solubility of CRM1 [5, 18] | precipitation of CRM1, titration [5, 19] | oligomer formation of TNPO1 (SDS-resistant) [6] | oligomer formation of Impα3 (SDS-resistant) [7] | TDP-43 condensate formation [8] | precipitation of GAPDH from HeLa cytosol [9] | direct binding to Impb in vitro [10] | import of shuttling reporter [11] | suppression of GR- or PR-induced TDP-43 condensates [12] | suppression of phase separation of TDP-43 alone [13] | reversal of poly-GR-enhanced sedimentation of TDP-43 [14] | rescue of GST-GR25 solubility in presence of TDP-43 [15] | effect on GR-mediated promotion of TDP-43 turbidity ([16]; 5 μM TNPO1, 2 μM GR20, 5 μM TDP-43, 395 nm, 16 h) | effect on TDP-43 turbidity increase in absence of GR ([16]; 5 μM TNPO1, 5 μM TDP-43, Tev cleavage, 395 nm) | suppression of GR-induced precipitation of cytosolic TDP-43 [17]
poly-PR: arginine-rich dipeptide repeat protein species; in the experiments mostly PR25 | bound equally to both poly-GR and poly-PR | bound equally to both poly-GR and poly-PR | bound equally to both poly-GR and poly-PR | remained mainly soluble | only partial or no precipitation | remained mainly soluble | only partial or no precipitation | SDS-resis-tant oligomers | SDS-resis-tant oligomers | formation of condensates | not precipitated | direct binding | reduced import | – | – | – | – | – | – | –
TNPO1: nuclear import receptor, recombinant (protein, left off: His6, N-terminal, kept) MVWDRQTKMEYEWKPDEQGLQQILQLLKESQSPDTTIQRTVQQKLEQLNQYPDFNNYLIFVLTKLKSEDEPTRSLSGLILKNNVKAHFQNFPNGVTDFIKSECLNNIGDSSPLIRATVGILITTIASKGELQNWPDLLPKLCSLLDSEDYNTCEGAFGALQKICEDSAEILDSDVLDRPLNIMIPKFLQFFKHSSPKIRSHAVACVNQFIISRTQALMLHIDSFIENLFALAGDEEPEVRKNVCRALVMLLEVRMDRLLPHMHNIVEYMLQRTQDQDENVALEACEFWLTLAEQPICKDVLVRHLPKLIPVLVNGMKYSDIDIILLKGDVEEDETIPDSEQDIRPRFHRSRTVAQQHDEDGIEEEDDDDDEIDDDDTISDWNLRKCSAAALDVLANVYRDELLPHILPLLKELLFHHEWVVKESGILVLGAIAEGCMQGMIPYLPELIPHLIQCLSDKKALVRSITCWTLSRYAHWVVSQPPDTYLKPLMTELLKRILDSNKRVQEAACSAFATLEEEACTELVPYLAYILDTLVFAFSKYQHKNLLILYDAIGTLADSVGHHLNKPEYIQMLMPPLIQKWNMLKDEDKDLFPLLECLSSVATALQSGFLPYCEPVYQRCVNLVQKTLAQAMLNNAQPDQYEAPDKDFMIVALDLLSGLAEGLGGNIEQLVARSNILTLMYQCMQDKMPEVRQSSFALLGDLTKACFQHVKPCIADFMPILGTNLNPEFISVCNNATWAIGEISIQMGIEMQPYIPMVLHQLVEIINRPNTPKTLLENTAITIGRLGYVCPQEVAPMLQQFIRPWCTSLRNIRDNEEKDSAFRGICTMISVNPSGVIQDFIFFCDAVASWINPKDDLRDMFCKILHGFKNQVGDENWRRFSDQFPLPLKERLAAFYGV | – | – | – | – | – | – | – | – | – | – | – | – | – | suppress the GR- or PR-induced formation of TDP-43 condensates | unable to abolish condensate formation of TDP-43 | efficiently reverted | completely rescued | effectively suppressed | did not affect | efficiently suppressed GR-induced precipitation of cytosolic TDP-43
